A word on the IC50: it is the concentration that gives 50% inhibition. One may read the Kd as the constant that tells how readily two partners part at equilibrium. By inhibition is commonly meant the percentage by which the read-out fell short of the control.

Data set [1] concerns the target T1, N-terminal Xaa-Pro-Lys N-methyltransferase 1 (Homo sapiens, UniProt Q9BV86).
T1 sequence (Q9BV86 whole entry): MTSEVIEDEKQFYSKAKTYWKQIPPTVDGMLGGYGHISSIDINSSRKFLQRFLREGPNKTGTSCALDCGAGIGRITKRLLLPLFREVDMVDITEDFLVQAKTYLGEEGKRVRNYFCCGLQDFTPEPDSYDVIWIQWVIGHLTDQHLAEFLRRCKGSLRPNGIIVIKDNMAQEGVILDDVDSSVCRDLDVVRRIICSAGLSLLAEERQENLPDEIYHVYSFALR
The data set can be described thus: Inhibition of recombinant human full-length His6-tagged NTMT1 (1 to 222 residues) expressed in Escherichia coli BL21-CodonPlus(DE3)-RIL competent cells pre-incubated for 10 mins in presence of SAM and SAHH before RCC1-6 addition and measured after 15 mins by fluorescence based SAHH-coupled assay. The method in brief:
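Pre-incubated 10 min at 37 °C, then started with RCC1-6 (10 µL of 50 µM stock in 100 µL). Line 11 screened at 30 µM; line 12 used 0–100 µM three-fold series, four-parameter fit. Triplicate.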

In data set [2] the target is T2, N-terminal Xaa-Pro-Lys N-methyltransferase 1 (Homo sapiens) (UniProt Q9BV86).
T2 sequence (whole entry): T1 sequence (Q9BV86 whole entry)
The data set can be described thus: Substrate activity at recombinant human full-length His6-tagged NTMT1 (1 to 222 residues) expressed in Escherichia coli BL21-CodonPlus(DE3)-RIL competent cells by MALDI-MS analysis.

The nature of data set [3]: Drug penetration in human HCT116 cells at 1 uM by MALDI-MS analysis. It counts as ADME, cell-based. The conditions noted are these: hct-116, 1 µM. The procedure, abridged:
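HCT116 cells in McCoy's 5A with 10% FBS and 1% antibiotic-antimycotic, seeded at 0.1 × 10^6 cells/mL in 24-well plates and incubated overnight at 37 °C, 5% CO2. Compound added and incubation continued for the specified time; TAT peptide run as control. Cells washed three times with PBS, freeze-lysed twice in liquid nitrogen, and lysate analysed by MALDI (DHB matrix) for intracellular compound.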

Data set [4] deals with T1, N-terminal Xaa-Pro-Lys N-methyltransferase 1. The data set can be described thus: Binding affinity to recombinant human full-length His6-tagged NTMT1 (1 to 222 residues) by ITC assay. The method in brief:
(§1)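 ITC at 25 °C. Purified protein (NTMT1 for line 1, NTMT2 for line 2) in 20 mM Tris-HCl pH 7.5, 150 mM NaCl, 0.5 mM TCEP at 30–50 µM final. Compound at 0.5–1 mM in the same buffer, titrated in as 26 injections of 10 µl, 180 s apart, reference power 15 µcal/sec.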
Background: Isothermal titration calorimetry measures the heat released or taken up as one component is titrated into another.

For data set [5], the target named is N-terminal Xaa-Pro-Lys N-methyltransferase 2 (Homo sapiens, UniProt Q5VVY1). The data set can be described thus: Binding affinity to recombinant human full-length His6-tagged NTMT2 by ITC assay. The procedure, abridged: as §1
Data set [6] has as its target T2, N-terminal Xaa-Pro-Lys N-methyltransferase 1 (Homo sapiens). The data set can be described thus: Inhibition of recombinant human full-length His6-tagged NTMT1 (1 to 222 residues) expressed in Escherichia coli BL21-CodonPlus(DE3)-RIL competent cells at 30 uM pre-incubated for 10 mins in presence of SAM and SAHH before RCC1-6 addition and measured after 15 mins by fluorescence based SAHH-coupled assay relative to control. The conditions noted are these: time 25.0 min. The procedure, abridged: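 Pre-incubated 10 min at 37 °C, then started with RCC1-6 (10 µL of 50 µM stock in 100 µL). Read Ex 370/Em 500 nm for 15 min at 37 °C. Line 11 screened at 30 µM; line 12 used 0–100 µM three-fold series, four-parameter fit. Triplicate.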

Data set [7] has the same target. The data set can be described thus: Inhibition of NTMT1 in human HCT116 cells assessed as decrease in me3-SPK level at 100 uM incubated for 72 hrs by Western blot analysis. The data set is classed as cell-based. Particulars: […]. The procedure, abridged:
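HCT116 cells seeded at 20,000 cells/well and treated 3 days with compound or PBS. Lysed in RIPA for 30 min on ice; equal protein (BCA) run on 12.5% SDS-PAGE and transferred to PVDF. Blotted with anti-me3-SPK (1:5000) overnight at 4 °C, with Lamin B1, SET and RCC1 antibodies, then HRP anti-rabbit.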
A general note: Immunoblotting shows a protein as a band on a membrane.

The source made the active and inactive calls. No cut-off for these calls is given here. Where a SMILES comes first, the peptide text is derived from it. [ ]: non-standard residue; d: D form. The star is where a group is joined. ξ: configuration not given here. ξαMeP = CC1(C(=O)O)CCCN1; X1 = O=C(Cc1ccc(O)cc1)*; PhAc = O=C(Cc1ccccc1)*; Bz = O=C(c1ccccc1)*

Sequence of N-terminal Xaa-Pro-Lys N-methyltransferase 2 (Q5VVY1 whole entry, the tested form may be a part): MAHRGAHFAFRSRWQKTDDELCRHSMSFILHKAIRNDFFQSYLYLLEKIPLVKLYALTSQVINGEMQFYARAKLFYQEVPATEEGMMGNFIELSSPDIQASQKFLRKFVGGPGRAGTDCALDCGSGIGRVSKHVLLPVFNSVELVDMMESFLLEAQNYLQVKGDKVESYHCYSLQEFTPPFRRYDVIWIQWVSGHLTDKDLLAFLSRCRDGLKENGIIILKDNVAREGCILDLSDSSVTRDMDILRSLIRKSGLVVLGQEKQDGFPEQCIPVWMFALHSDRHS

As to `COc1ccc(CC(=O)N2CCC[C@H]2C(=O)N[C@@H](CCCCN)C(=O)N[C@@H](CCCNC(=N)N)C(N)=O)cc1`, the IC50 in data set [1] is over 100 µM. In addition, in data set [2], the result was inactive.

Regarding `N=C(N)NCCC[C@H](NC(=O)[C@H](CCCCN)NC(=O)[C@@H]1CCCN1C(=O)C1CCCCC1)C(N)=O`, the IC50 in data set [1] is over 100 µM. The result in data set [2] was inactive.

For the molecule `N=C(N)NCCC[C@H](NC(=O)[C@H](CCCCN)NC(=O)[C@@H]1CCCN1C(=O)Cc1ccc(N)cc1)C(N)=O`, in data set [1], the IC50 came out at 4.3 µM. Also, the result in data set [2] was inactive.

In the case of `C[C@H](NC(=O)[C@H](CCCCN)NC(=O)[C@@H]1CCCN1C(=O)Cc1ccc(O)cc1)C(N)=O`, the IC50 in data set [1] stood at 4.8 µM. Moreover, the result in data set [2] was inactive.

On to `N=C(N)NCCC[C@H](NC(=O)[C@H](CCCCN)NC(=O)[C@@H]1CCCN1C(=O)CCc1ccc(N)cc1)C(N)=O`, for which, in data set [1], the IC50 was found to be 12 µM. In data set [2], the result was inactive.

As for `N=C(N)NCCC[C@H](NC(=O)C[C@@H](CCCN)NC(=O)[C@@H]1CCCN1C(=O)Cc1ccc(O)cc1)C(N)=O`, the IC50 in data set [1] was found to be 32.9 µM. For the same molecule, the result in data set [2] was inactive.

Consider `NCCCC[C@H](NC(=O)[C@@H]1CCCN1C(=O)Cc1ccc(O)cc1)C(=O)NCC(N)=O`, for which the IC50 in data set [1] is 13 µM. The outcome in data set [2] was inactive.

On to `N=C(N)NCCC[C@H](NC(=O)[C@H](CCCCN)NC(=O)[C@@H]1CCCN1C(=O)c1ccco1)C(N)=O`, for which, in data set [1], the IC50 was over 100 µM. Moreover, the outcome in data set [2] was inactive.

In the case of `N=C(N)NCCC[C@@H](NC(=O)[C@H](CCCCN)NC(=O)[C@@H]1CCCN1C(=O)Cc1ccc(O)cc1)C(N)=O`, the IC50 in data set [1] is 4.2 µM. Besides, the result in data set [2] was inactive.

For `N=C(N)NCCC[C@H](NC(=O)[C@H](CCCCN)NC(=O)[C@@H]1CCCN1C(=O)C1CCCC1)C(N)=O`, the IC50 in data set [1] is over 100 µM. In data set [2], the result was inactive.

On to `N=C(N)NCCC[C@H](NC(=O)[C@H](CCCCN)NC(=O)c1ccccc1NC(=O)Cc1ccc(O)cc1)C(N)=O`, for which the IC50 in data set [1] was over 100 µM. Further, in data set [2], the outcome was inactive.

In the case of `CC1(C(=O)N[C@@H](CCCCN)C(=O)N[C@@H](CCCNC(=N)N)C(N)=O)CCCN1C(=O)Cc1ccccc1` (stereo partly drawn) (PhAc-[ξαMeP]-Lys-Arg-NH2), in data set [1], the half-maximal inhibitory concentration (IC50) was over 100 µM. The result in data set [2] was inactive.

Turning to `N=C(N)NCCC[C@H](NC(=O)[C@H](CCCNC(=N)N)NC(=O)[C@H](CCCNC(=N)N)NC(=O)[C@H](CCC(N)=O)NC(=O)[C@H](CCCNC(=N)N)NC(=O)[C@H](CCCNC(=N)N)NC(=O)[C@H](CCCCN)NC(=O)[C@H](CCCCN)NC(=O)[C@H](CCCNC(=N)N)NC(=O)CNC(=O)[C@H](CCCNC(=N)N)NC(=O)[C@H](CCCCN)NC(=O)[C@@H]1CCCN1C(=O)Cc1ccc(O)cc1)C(N)=O`, in data set [3], the Drug uptake entry is “Active”. Further, the figures for the Kd in data set [4] and in data set [5] were 0.6 µM and 3.4 µM, respectively.

Take `N=C(N)NCCC[C@H](NC(=O)[C@H](CCCCN)NC(=O)[C@@H]1CCCN1C(=O)Cc1ccccc1)C(N)=O` (PhAc-Pro-Lys-Arg-NH2): the concentration for half-maximal inhibition (IC50) in data set [1] stood at 6.85 µM. Besides, in data set [2], the outcome was inactive. Besides, the inhibition in data set [6] was over 50%.

On to `N=C(N)NCC[C@H](CC(N)=O)NC(=O)[C@H](CCCCN)NC(=O)[C@@H]1CCCN1C(=O)Cc1ccc(O)cc1`, for which the IC50 in data set [1] was found to be 6.4 µM. Besides, the outcome in data set [2] was inactive.

As to `N=C(N)NCCC[C@H](NC(=O)[C@H](CCCCN)NC(=O)[C@@H]1CCCN1CCc1ccc(O)cc1)C(N)=O`, the IC50 in data set [1] was over 100 µM. In addition, the outcome in data set [2] was inactive.

As to `NCCCC[C@H](NC(=O)[C@H](CCCCN)NC(=O)[C@@H]1CCCN1C(=O)Cc1ccc(O)cc1)C(N)=O`, in data set [1], the 50% inhibitory concentration (IC50) worked out at 1 µM. Moreover, in data set [2], the result was inactive.

As to `N=C(N)NCCC[C@H](NC(=O)[C@H](CCCNC(=N)N)NC(=O)[C@H](CCCNC(=N)N)NC(=O)[C@H](CCCNC(=N)N)NC(=O)[C@H](CCCNC(=N)N)NC(=O)[C@H](CCCNC(=N)N)NC(=O)[C@H](CCCCN)NC(=O)[C@@H]1CCCN1C(=O)Cc1ccc(O)cc1)C(N)=O` (X1-PKRRRRRR-NH2), the Drug uptake result in data set [3] is listed as “Active”. The inhibition entry in data set [7] was “Active”. Further, the results for the Kd in data set [4] and in data set [5] were 0.3 µM and 1 µM, respectively.

As to `N=C(N)NCCC[C@H](NC(=O)[C@H](CCCCN)NC(=O)[C@@H]1CCCN1C(=O)c1ccccc1)C(N)=O` (Bz-Pro-Lys-Arg-NH2), the IC50 in data set [1] is over 100 µM. In addition, the outcome in data set [2] was inactive.

For the molecule `N=C(N)NCCC[C@H](NC(=O)[C@H](CCCCN)NC(=O)c1cccc(NC(=O)Cc2ccc(O)cc2)c1)C(N)=O`, the IC50 in data set [1] was over 100 µM. Moreover, in data set [2], the outcome was inactive.

Regarding `N=C(N)NCCC[C@H](NC(=O)[C@H](CCCCN)NC(=O)[C@@H]1CCCN1C(=O)Cc1ccc(CO)cc1)C(N)=O`, in data set [2], the outcome was inactive.

As for `N=C(N)NCCC[C@H](NC(=O)[C@H](CCCCN)NC(=O)[C@@H]1CCCN1C(=O)CCc1ccc(O)cc1)C(N)=O`, the IC50 in data set [1] is 4.5 µM. Also, the outcome in data set [2] was inactive.

Take `C[C@@H](O)[C@H](NC(=O)[C@H](CCCCN)NC(=O)[C@@H]1CCCN1C(=O)Cc1ccc(O)cc1)C(N)=O`: the IC50 in data set [1] was found to be 4.8 µM. Moreover, the outcome in data set [2] was inactive.

On to `NCCCC[C@H](NC(=O)[C@@H]1CCCN1C(=O)Cc1ccc(O)cc1)C(N)=O`, for which the concentration for half-maximal inhibition (IC50) in data set [1] was 16 µM. Also, the outcome in data set [2] was inactive.

Values taken from ChEMBL document CHEMBL4725283, “Selective Peptidomimetic Inhibitors of NTMT1/2: Rational Design, Synthesis, Characterization, and Crystallographic Studies” (J Med Chem, 2020).
